Tests used:
Human alphaherpesvirus 2 = assay: Antiviral activity against Herpes simplex virus 2 MS infected in Vero cells assessed as inhibition of virus-induced cytopathogenicity by MTT assay; assay type: functional, organism-based; conditions: Human alphaherpesvirus 2, MS
Procedure, shortened: (§1)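 MTT-based CPE assay in Vero cells with HSV-1 strain F or HSV-2 strain MS. CC50 is the concentration that reduces viability of uninfected Vero cells by 50%. EC50 is the concentration that improves viability of HSV-infected cells by 50%.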

Human alphaherpesvirus 1 = assay: Antiviral activity against Herpes simplex virus 1 F infected in Vero cells assessed as inhibition of virus-induced cytopathogenicity by MTT assay; assay type: functional, organism-based; conditions: Human alphaherpesvirus 1, strain F; procedure, shortened: as §1
[1] = Cytotoxicity against african green monkey Vero cells by MTT assay; assay type: cell-based; conditions: chlorocebus sabaeus; procedure, shortened: as §1
[2] = Selectivity ratio of CC50 for MDCK cells to EC50 for Influenza B virus (B/Brisbane/60/2008); assay type: ADME, cell-based; conditions: dog, read-out: Ratio CC50/EC50
Procedure, shortened: (§2)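 Confluent MDCK monolayers were mock-infected or infected with about 50-100 PFU of influenza virus per well. At read-out the medium was removed and cells were stained with fluorescein diacetate in PBS for 20 min at 35 °C. Fluorescence was read at ex 485/em 538 nm. CC50 and EC50 were derived from the fluorescence, and the selectivity index was taken as CC50/EC50.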

[3] = Selectivity ratio of CC50 for MDCK cells to EC50 for Influenza B virus (B/Lee/40); assay type: ADME, cell-based; conditions: dog, read-out: Ratio CC50/EC50; procedure, shortened: as §2
[4] = Selectivity ratio of CC50 for MDCK cells to EC50 for Influenza B virus (B/Taiwan/2/62); assay type: ADME, cell-based; conditions: dog, read-out: Ratio CC50/EC50; procedure, shortened: as §2
[5] = Selectivity ratio of CC50 for MDCK cells to EC50 for Influenza B virus (B/Panama/45/1990); assay type: ADME, cell-based; conditions: dog, read-out: Ratio CC50/EC50; procedure, shortened: as §2
Influenza B virus [6] = assay: Antiviral activity against Influenza B virus (B/Brisbane/60/2008) infected in MDCK cells assessed as inhibition of virus-induced cytopathogenicity at 1 hr post-infection measured after 3 days by fluorescein-diacetate based fluorimetric analysis; assay type: functional, cell-based; conditions: B/Brisbane/60/2008, MDCK; procedure, shortened: as §2
Influenza B virus [7] = assay: Antiviral activity against Influenza B virus (B/Lee/40) infected in MDCK cells assessed as inhibition of virus-induced cytopathogenicity at 1 hr post-infection measured after 3 days by fluorescein-diacetate based fluorimetric analysis; assay type: functional, organism-based; conditions: B/Lee/1940, MDCK; procedure, shortened: as §2
Influenza B virus [8] = assay: Antiviral activity against Influenza B virus (B/Taiwan/2/62) infected in MDCK cells assessed as inhibition of virus-induced cytopathogenicity at 1 hr post-infection measured after 3 days by fluorescein-diacetate based fluorimetric analysis; assay type: functional, organism-based; procedure, shortened: as §2
Influenza B virus [9] = assay: Antiviral activity against Influenza B virus (B/Panama/45/1990) infected in MDCK cells assessed as inhibition of virus-induced cytopathogenicity at 1 hr post-infection measured after 3 days by fluorescein-diacetate based fluorimetric analysis; assay type: functional, cell-based; conditions: B/Panama/45/1990, MDCK; procedure, shortened: as §2
Influenza A virus = assay: Antiviral activity against Influenza A virus (A/Taiwan/1/1986(H1N1)) infected in MDCK cells assessed as inhibition of virus-induced cytopathogenicity at 1 hr post-infection measured after 3 days by fluorescein-diacetate based fluorimetric analysis; assay type: functional, organism-based; procedure, shortened: as §2
[10] = Cytotoxicity against MDCK cells after 3 days by fluorescein diacetate-based fluorimetric analysis; assay type: cell-based, Canis lupus familiaris; conditions: dog; procedure, shortened: as §2
[11] = test system: Human immunodeficiency virus 2; assay: Antiviral activity against Human immunodeficiency virus 2 ROD infected in MT4 cells assessed as inhibition of virus-induced cytopathogenicity by MTT assay; assay type: functional, organism-based; conditions: Human immunodeficiency virus 2, ISOLATE ROD
Procedure, shortened: (§3)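 MTT-based CPE assay in MT4 cells. CC50 is the concentration that reduces viability of uninfected MT4 cells by 50%. EC50 is the concentration that improves viability of HIV-infected cells by 50%.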

[12] = Cytotoxicity against human MT4 cells by MTT assay; assay type: cell-based; procedure, shortened: as §3
[13] = test system: Human immunodeficiency virus 1; assay: Antiviral activity against Human immunodeficiency virus 1 3B infected in MT4 cells assessed as inhibition of virus-induced cytopathogenicity by MTT assay; assay type: functional, organism-based; procedure, shortened: as §3
MDCK = assay: Cytotoxicity against MDCK cells assessed as cell death at 500 uM after 3 days by fluorescein diacetate-based fluorimetric analysis; parameters: species or system Canis lupus familiaris; conditions: dog, 72 h

SMILES	EC50 (Influenza B virus [6])	EC50 (Influenza B virus [7])	EC50 (Influenza B virus [8])	EC50 (Influenza B virus [9])	EC50 (Influenza A virus)	CC50 at 72 h [10]	further results
Cc1cc2c(cc1C)C(=O)C1(OC(=O)c3ccccc31)O2 (stereo not drawn)	4.8 µM	16.1 µM	3.6 µM	3 µM	23.4 µM	> 500 µM	EC50 (Human alphaherpesvirus 2): > 312 µM; EC50 (Human alphaherpesvirus 1): > 312 µM; CC50 [1]: 312 µM; selectivity ratio [2]: 30; selectivity ratio [3]: 30; selectivity ratio [4]: 30; selectivity ratio [5]: > 15; EC50 [11]: > 158 µM; CC50 [12]: 158 µM; EC50 [13]: > 158 µM
O=C1OC2(Oc3ccccc3C2=O)c2ccccc21 (stereo not drawn)	–	–	–	88.1 µM	> 500 µM	> 500 µM	selectivity ratio [5]: 20
CC(C)c1ccc2c(c1)OC1(OC(=O)c3ccccc31)C2=O (stereo not drawn)	–	–	–	44.9 µM	148 µM	314 µM	–
O=C1OC2(Oc3c(ccc4ccccc34)C2=O)c2ccccc21 (stereo not drawn)	–	–	–	< 6.2 µM	< 6.2 µM	40.4 µM	–
O=C1OC2(Oc3cc4ccccc4cc3C2=O)c2ccccc21 (stereo not drawn)	132 µM	159 µM	39.4 µM	96.1 µM	206 µM	> 500 µM	–
O=C1OC2(Oc3cc(-c4ccccc4)ccc3C2=O)c2ccccc21 (stereo not drawn)	–	–	–	< 6.2 µM	7.6 µM	36.3 µM	selectivity ratio [5]: < 5
O=C1OC2(Oc3cc(Cl)ccc3C2=O)c2ccccc21 (stereo not drawn)	–	–	–	> 500 µM	> 500 µM	> 500 µM	–
CCOC(=O)c1ccc2c(c1)C(=O)C1(OC(=O)c3ccccc31)O2 (stereo not drawn)	–	–	–	> 500 µM	> 500 µM	> 500 µM	–
O=C1OC2(Oc3cc(F)ccc3C2=O)c2ccccc21 (stereo not drawn)	–	–	–	8.2 µM	100 µM	> 500 µM	Activity (MDCK): > 20%; selectivity ratio [5]: > 15
O=C1OC2(Oc3c(Cl)ccc(Cl)c3C2=O)c2ccccc21 (stereo not drawn)	–	–	–	18.4 µM	25.5 µM	86 µM	–
Cc1cc2c(cc1C)C1(OC2=O)Oc2cc(C(C)C)ccc2C1=O (stereo not drawn)	–	–	–	> 500 µM	321 µM	> 500 µM	–
COc1cc2c(cc1OC)C1(OC2=O)Oc2cc(C(C)C)ccc2C1=O (stereo not drawn)	–	–	–	33.3 µM	> 500 µM	> 500 µM	Activity (MDCK): 47%; selectivity ratio [5]: > 15
Nc1ccc2c(c1)OC1(OC(=O)c3ccccc31)C2=O (stereo not drawn)	–	–	–	27.4 µM	49 µM	305 µM	–
COc1ccc2c(c1)OC1(OC(=O)c3ccccc31)C2=O (stereo not drawn)	–	–	–	> 500 µM	> 500 µM	> 500 µM	–
Cc1cccc2c1OC1(OC(=O)c3ccccc31)C2=O (stereo not drawn)	104 µM	199 µM	53 µM	24.7 µM	83.2 µM	> 500 µM	–
Cc1ccc2c(c1)OC1(OC(=O)c3ccccc31)C2=O (stereo not drawn)	46.9 µM	59.9 µM	31.2 µM	25.7 µM	27.8 µM	376 µM	–
Cc1ccc2c(c1)C(=O)C1(OC(=O)c3ccccc31)O2 (stereo not drawn)	28 µM	32.8 µM	24.8 µM	7.6 µM	32.9 µM	293 µM	–
O=C1OC2(Oc3c(cccc3-c3ccccc3)C2=O)c2ccccc21 (stereo not drawn)	11.2 µM	12.2 µM	8.3 µM	4.3 µM	12.9 µM	29.2 µM	selectivity ratio [5]: < 5

SMILES	EC50 (Influenza B virus [6])	EC50 (Influenza B virus [7])	EC50 (Influenza B virus [8])	EC50 (Influenza B virus [9])	EC50 (Influenza A virus)	CC50 at 72 h [10]	further results
O=C1OC2(Oc3ccc(-c4ccccc4)cc3C2=O)c2ccccc21 (stereo not drawn)	12.1 µM	14.1 µM	10.8 µM	6.6 µM	> 30.3 µM	30.3 µM	selectivity ratio [5]: < 5
O=C1OC2(Oc3c(Cl)cccc3C2=O)c2ccccc21 (stereo not drawn)	96.3 µM	227 µM	61.4 µM	21.7 µM	174 µM	> 500 µM	–
O=C1OC2(Oc3ccc(Cl)cc3C2=O)c2ccccc21 (stereo not drawn)	28.6 µM	38.8 µM	21.7 µM	7.8 µM	25.2 µM	153 µM	–
CCc1ccc2c(c1)OC1(OC(=O)c3ccccc31)C2=O (stereo not drawn)	32.2 µM	34.4 µM	12.1 µM	11.2 µM	34.6 µM	103 µM	–
CCc1ccc2c(c1)C(=O)C1(OC(=O)c3ccccc31)O2 (stereo not drawn)	25.4 µM	31.2 µM	9.3 µM	7.5 µM	28.1 µM	112 µM	–
CCCc1ccc2c(c1)C(=O)C1(OC(=O)c3ccccc31)O2 (stereo not drawn)	27.6 µM	33.7 µM	25 µM	9.8 µM	30.8 µM	100 µM	–
Cc1ccc2c(c1C)OC1(OC(=O)c3ccccc31)C2=O (stereo not drawn)	23.5 µM	32 µM	28.9 µM	9.9 µM	7.1 µM	370 µM	–
Cc1cc(C)c2c(c1)OC1(OC(=O)c3ccccc31)C2=O (stereo not drawn)	> 500 µM	> 500 µM	> 500 µM	> 500 µM	11.4 µM	> 500 µM	–
Cc1ccc(C)c2c1OC1(OC(=O)c3ccccc31)C2=O (stereo not drawn)	42.7 µM	> 187 µM	66.6 µM	> 187 µM	> 187 µM	187 µM	–
O=C1OC2(Oc3cc4c(cc3C2=O)CCC4)c2ccccc21 (stereo not drawn)	4.8 µM	10.6 µM	5.7 µM	2.1 µM	9.8 µM	80.4 µM	–
Cc1cc2c(c(C)c1C)C(=O)C1(OC(=O)c3ccccc31)O2 (stereo not drawn)	103 µM	254 µM	23.2 µM	11 µM	> 500 µM	> 500 µM	–
COc1cccc2c1OC1(OC(=O)c3ccccc31)C2=O (stereo not drawn)	81.1 µM	58.2 µM	42.3 µM	23.6 µM	126 µM	253 µM	–
Nc1nc2c(ncn2COCCO)c(=O)[nH]1 [ACYCLOVIR]	–	–	–	–	–	–	EC50 (Human alphaherpesvirus 2): 58.6 µM; EC50 (Human alphaherpesvirus 1): 1.7 µM; CC50 [1]: > 50 µM
NC12CC3CC(CC(C3)C1)C2 [AMANTADINE]	> 100 µM	> 100 µM	> 100 µM	> 100 µM	0.6 µM	> 100 µM	–
O=c1[nH]cnc2c1ncn2[C@H]1CC[C@@H](CO)O1 [DIDANOSINE]	–	–	–	–	–	–	EC50 [11]: 34.7 µM; CC50 [12]: > 500 µM; EC50 [13]: 7.8 µM
NC(=O)c1nc(F)cnc1O [FAVIPIRAVIR]	1.32 µM	1.93 µM	2.84 µM	1.94 µM	6.95 µM	> 100 µM	–
Nc1ccn([C@H]2CC[C@@H](CO)O2)c(=O)n1 [ZALCITABINE]	–	–	–	–	–	–	EC50 [11]: 0.4 µM; CC50 [12]: 75.2 µM; EC50 [13]: 0.4 µM

— ChEMBL document CHEMBL2331187, “Efficient synthesis of 3H,3'H-spiro[benzofuran-2,1'-isobenzofuran]-3,3'-dione as novel skeletons specifically for influenza virus type B inhibition” (Eur J Med Chem, 2013)
